ChEMBL document CHEMBL3232878, “QSAR on antiproliferative naphthoquinones based on a conformation-independent approach” (2014)

Tests used:
Assay type in all cases: functional
[1] = system: WiDr; experiment: Growth inhibition of human WiDr cells after 48 hrs by SRB assay
How it was run: (§1)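 Cells maintained in RPMI 1640 with 5% heat-inactivated fetal calf serum and 2 mM L-glutamine at 37 °C, 5% CO₂, humidified air. Exponentially growing cells trypsinized and resuspended in medium containing penicillin G (100 units/mL) and streptomycin (0.1 mg/mL). Single-cell suspensions with >97% viability by trypan blue exclusion counted, diluted and seeded into 96-well plates.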

[2] = system: SW1573; experiment: Growth inhibition of human SW1573 cells after 48 hrs by SRB assay; settings: SW1573, 48 h; how it was run: as §1
[3] = Growth inhibition of human HBL100 cells after 48 hrs by SRB assay; settings: HBL-100, 48 h; how it was run: as §1
[4] = system: HeLa; experiment: Growth inhibition of human HeLa cells after 48 hrs by SRB assay; how it was run: as §1

GI50 [2] | GI50 [4] | Structure (SMILES) | GI50 [1] | GI50 [3]
2.4 µM | 1.9 µM | CC1OC2=C(C(=O)C(=O)c3cccc(O)c32)C1(C)C (configuration not stated) | 19 µM | 2.2 µM
0.99 µM | 1.9 µM | CC1OC2=C(C(=O)C(=O)c3c(O)cccc32)C1(C)C (configuration not stated) | 5.2 µM | 0.54 µM
1.3 µM | 0.9 µM | CC1C2=C(OC1(C)C)c1c(O)cccc1C(=O)C2=O (configuration not stated) | 2.1 µM | 2 µM
0.48 µM | 1.8 µM | CC1C2=C(OC1(C)C)c1cccc(O)c1C(=O)C2=O (configuration not stated) | 16 µM | 0.34 µM
2.7 µM | 3 µM | C=C(C)C1CC2=C(O1)c1c(O)cccc1C(=O)C2=O (configuration not stated) | 26 µM | 3 µM
1.6 µM | 1.6 µM | CC1(C)C2=C(OC1CI)c1c(O)cccc1C(=O)C2=O (configuration not stated) | 1.8 µM | 1.8 µM
0.8 µM | 1.5 µM | CC1(C)C2=C(OC1CI)c1cccc(O)c1C(=O)C2=O (configuration not stated) | 1.9 µM | 0.46 µM
1 µM | 0.21 µM | C=C(C)C1CC2=C(O1)c1cccc(O)c1C(=O)C2=O (configuration not stated) [LANTALUCRATIN B] | 2.2 µM | 0.46 µM
